The target of data set [1] is Protein cereblon/Poly [ADP-ribose] polymerase 1 (Homo sapiens, UniProt P09874+Q96SW2). The data set can be described thus: Protac activity at CRBN/PARP1 in human MDA-MB-436 cells assessed as induction of PARP1 degradation at 30 nM incubated for 24 hrs in presence of NEDD8-activating E1 enzyme inhibitor MLN4924 by Western blot analysis. (A western blot detects proteins with antibodies after separation by electrophoresis.)

Data set [2] deals with CAPAN-1. In words: Potentiation of cisplatin induced antitumor activity against CAPAN-1 cells xenografted in Balb/c mouse administered intraperitoneally once daily for 5 days. The class given is functional. Conditions: dose mg/kg 25-50, time 5.0 day. The gist of the method: (§1)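 Male BALB/c nude mice carried Capan-1 xenografts (5×10^6 cells s.c.), randomized at ~150 mm³ (6 per group). Treatment was 25 or 50 mg/kg intraperitoneally or 100 mg/kg by oral gavage, once daily on days 0-4. Cisplatin 6 mg/kg in saline was given intraperitoneally on day 2, 45 min after the partner drug. Tumor volume and body weight were measured 2-3 times weekly.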

Data set [3] is described as follows: Plasma concentration in ICR mouse at 25 mg/kg, ip at 1 hr postinjection by LC-tandem mass spectrometry analysis. The class given is ADME, organism-based. The gist of the method: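 Female ICR mice (20-23 g, 6-7 weeks old, n = 3) received a single 25 mg/kg intraperitoneal dose formulated in 5% DMSO/15% Solutol HS15/80% D5W. Plasma was sampled at 0.5, 1, 2, 4, 6, 8 and 24 h and protein-precipitated with methanol. Compound was quantified by LC-MS/MS against a standard curve.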

Data set [4] in a line: Acute toxicity in Balb/c mouse xenografted with SW-620 cells assessed as lethality at 5 to 10 mg/kg, ip qd administered for 5 days in presence of TMZ. Format: organism-based. Conditions: in vivo, 120 h, dose 5-10 mg/kg, time 5 day. In short, it runs like this: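 In male BALB/c nude mice (5–6 weeks), s.c. SW620 xenografts (6×10^6 cells, right armpit) were grown to about 150 mm³, then randomised, 6 per group. The agent was given once daily for 5 days, orally or i.p., in 5% DMSO/20% PEG400/10% Cremophor EL/65% saline. TMZ 50 mg/kg was given orally once daily for 5 days from day 0, 45 min after the agent. Body weight was measured 2–3 times weekly.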

The subject of data set [5] is CAPAN-1. The data set can be described thus: Potentiation of cisplatin induced antitumor activity against CAPAN-1 cells xenografted in Balb/c mouse at 50 mg/kg, ip qd administered for 5 days measured on day 16. Format: functional, organism-based. The conditions noted are these: time 16.0 day. In short, it runs like this:
as §1

Calls of active or inactive are those of the source. No cut-off for these calls is given here.

Protein cereblon/Poly [ADP-ribose] polymerase 1, sequence (P09874 2-1014 limits assumed): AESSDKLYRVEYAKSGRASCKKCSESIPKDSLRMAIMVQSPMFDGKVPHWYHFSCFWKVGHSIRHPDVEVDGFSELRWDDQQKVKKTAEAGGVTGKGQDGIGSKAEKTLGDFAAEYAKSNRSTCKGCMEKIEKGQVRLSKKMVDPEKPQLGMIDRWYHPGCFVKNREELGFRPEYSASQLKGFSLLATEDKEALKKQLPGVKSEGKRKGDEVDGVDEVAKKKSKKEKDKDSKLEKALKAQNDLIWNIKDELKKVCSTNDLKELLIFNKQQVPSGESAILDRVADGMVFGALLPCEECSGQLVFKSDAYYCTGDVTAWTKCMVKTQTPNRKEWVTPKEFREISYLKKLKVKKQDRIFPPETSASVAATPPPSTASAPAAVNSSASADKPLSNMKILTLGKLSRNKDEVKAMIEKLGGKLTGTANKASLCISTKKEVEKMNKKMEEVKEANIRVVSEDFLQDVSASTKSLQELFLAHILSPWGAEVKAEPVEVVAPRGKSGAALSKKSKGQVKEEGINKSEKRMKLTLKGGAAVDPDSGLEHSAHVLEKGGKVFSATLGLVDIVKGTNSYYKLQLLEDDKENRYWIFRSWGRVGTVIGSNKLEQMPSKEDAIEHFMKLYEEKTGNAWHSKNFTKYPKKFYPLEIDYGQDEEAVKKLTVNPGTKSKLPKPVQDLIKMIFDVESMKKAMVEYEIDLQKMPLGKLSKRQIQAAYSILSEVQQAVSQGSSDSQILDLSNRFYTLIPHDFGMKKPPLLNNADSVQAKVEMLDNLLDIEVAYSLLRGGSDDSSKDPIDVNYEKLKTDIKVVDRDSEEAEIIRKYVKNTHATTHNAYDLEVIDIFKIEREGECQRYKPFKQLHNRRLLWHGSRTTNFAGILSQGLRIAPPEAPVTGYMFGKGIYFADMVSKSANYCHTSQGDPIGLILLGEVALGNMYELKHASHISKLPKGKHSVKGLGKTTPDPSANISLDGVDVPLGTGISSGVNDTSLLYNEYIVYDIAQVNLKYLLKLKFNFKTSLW
Protein cereblon/Poly [ADP-ribose] polymerase 1, sequence (Q96SW2 whole entry partner): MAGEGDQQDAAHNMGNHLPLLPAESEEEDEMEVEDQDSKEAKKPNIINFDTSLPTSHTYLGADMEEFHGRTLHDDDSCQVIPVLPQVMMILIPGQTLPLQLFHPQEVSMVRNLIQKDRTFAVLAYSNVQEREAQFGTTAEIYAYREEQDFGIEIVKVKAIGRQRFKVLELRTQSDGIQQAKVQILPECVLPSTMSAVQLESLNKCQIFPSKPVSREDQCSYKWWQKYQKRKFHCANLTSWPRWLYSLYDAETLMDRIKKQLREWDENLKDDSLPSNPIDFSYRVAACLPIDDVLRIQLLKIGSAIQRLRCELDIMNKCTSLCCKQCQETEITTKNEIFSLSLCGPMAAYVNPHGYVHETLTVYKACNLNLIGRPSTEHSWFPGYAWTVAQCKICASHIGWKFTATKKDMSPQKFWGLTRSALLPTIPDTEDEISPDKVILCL

For `O=C(CCCCCCCCCCC(=O)N1CCN(C(=O)c2cc(Cc3n[nH]c(=O)c4ccccc34)ccc2F)CC1)NCCNc1cccc2c1C(=O)N(C1CCC(=O)NC1=O)C2=O` (stereo not given), the outcome in data set [1] was inactive. For the same compound, the figures for the Activity entry in data set [2] and in data set [4] were “Dose-dependent effect” and “Non-Toxic”, respectively. The compound also displayed a concentration at 1 h in data set [3] of 1830 nM. Also, in data set [5], the outcome was Active.

Values taken from ChEMBL document CHEMBL4699498 (J Med Chem, 2020).
